Measured values: ChEMBL document CHEMBL1156453, “Cellular characterization of a novel focal adhesion kinase inhibitor” (J Biol Chem, 2007)
Calls of active or inactive are those of the source. The calls are words filed in the database; no cut-off is given here.

Legend:
[1] = target: Mast/stem cell growth factor receptor Kit (Homo sapiens) (UniProt P10721); assay: Inhibition of c-kit at 1 uM
[2] = target: Tyrosine-protein kinase Lck (Homo sapiens) (UniProt P06239); assay: Inhibition of LCK at 1 uM
[3] = target: Mitogen-activated protein kinase 1 (Homo sapiens) (UniProt P28482); assay: Inhibition of human MAPK1 at 1 uM
Mitogen-activated protein kinase 1 (Homo sapiens), sequence (P28482 whole entry): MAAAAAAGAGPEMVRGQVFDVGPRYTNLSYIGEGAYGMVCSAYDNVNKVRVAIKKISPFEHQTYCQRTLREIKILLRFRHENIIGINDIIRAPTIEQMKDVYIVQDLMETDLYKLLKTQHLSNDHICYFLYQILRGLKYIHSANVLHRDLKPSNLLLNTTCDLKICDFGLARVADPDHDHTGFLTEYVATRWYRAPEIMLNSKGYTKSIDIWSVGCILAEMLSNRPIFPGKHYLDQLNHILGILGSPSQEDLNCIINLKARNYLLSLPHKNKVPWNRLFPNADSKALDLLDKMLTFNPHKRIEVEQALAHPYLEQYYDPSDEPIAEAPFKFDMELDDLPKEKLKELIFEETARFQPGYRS
Procedure, shortened: (§1)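 Recombinant kinases were screened in a commercial profiling panel with the compound at a single concentration of 1 μM. The read-out is percent inhibition of each enzyme's kinase activity.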

[4] = target: Dual specificity mitogen-activated protein kinase kinase 1 (Homo sapiens) (UniProt Q02750); assay: Inhibition of human MEK1 at 1 uM
[5] = Inhibition of MKK at 1 uM; procedure, shortened: as §1
[6] = target: Dual specificity mitogen-activated protein kinase kinase 6 (Homo sapiens) (UniProt P52564); assay: Inhibition of MKK6 at 1 uM
Dual specificity mitogen-activated protein kinase kinase 6 (Homo sapiens), sequence (P52564 whole entry): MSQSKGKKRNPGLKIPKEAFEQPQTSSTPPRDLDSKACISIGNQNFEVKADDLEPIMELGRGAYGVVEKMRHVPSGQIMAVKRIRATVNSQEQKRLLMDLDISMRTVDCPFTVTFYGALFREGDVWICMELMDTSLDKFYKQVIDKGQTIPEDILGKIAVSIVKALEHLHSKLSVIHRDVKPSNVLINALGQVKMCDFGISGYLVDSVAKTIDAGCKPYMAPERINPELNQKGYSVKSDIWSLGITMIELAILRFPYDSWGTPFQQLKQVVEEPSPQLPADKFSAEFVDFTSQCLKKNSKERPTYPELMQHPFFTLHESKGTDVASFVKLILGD

[7] = target: Platelet-derived growth factor receptor beta (Homo sapiens) (UniProt P09619); assay: Inhibition of PDGFRbeta at 1 uM
[8] = target: Ribosomal protein S6 kinase beta-1 (Homo sapiens) (UniProt P23443); assay: Inhibition of human P70S6K at 1 uM
Ribosomal protein S6 kinase beta-1 (Homo sapiens), sequence (P23443 whole entry, looked up, canonical isoform): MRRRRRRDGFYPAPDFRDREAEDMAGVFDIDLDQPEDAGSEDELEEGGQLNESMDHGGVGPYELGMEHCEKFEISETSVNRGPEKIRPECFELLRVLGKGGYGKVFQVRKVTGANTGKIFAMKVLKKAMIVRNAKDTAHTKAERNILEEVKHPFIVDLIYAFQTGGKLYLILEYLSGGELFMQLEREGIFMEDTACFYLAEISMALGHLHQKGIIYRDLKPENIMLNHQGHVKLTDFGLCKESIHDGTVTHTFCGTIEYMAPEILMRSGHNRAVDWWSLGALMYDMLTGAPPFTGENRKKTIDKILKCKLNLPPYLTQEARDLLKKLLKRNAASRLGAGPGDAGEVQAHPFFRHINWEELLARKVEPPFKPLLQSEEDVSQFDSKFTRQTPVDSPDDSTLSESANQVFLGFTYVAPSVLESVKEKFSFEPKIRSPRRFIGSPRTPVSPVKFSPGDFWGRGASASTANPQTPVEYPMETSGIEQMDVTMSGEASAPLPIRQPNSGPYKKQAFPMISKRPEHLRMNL

[9] = target: Phosphatidylinositol 4,5-bisphosphate 3-kinase catalytic subunit gamma isoform (Homo sapiens) (UniProt P48736); assay: Inhibition of human PI3-Kgamma at 1 uM
Homo sapiens [10] = species on record: Homo sapiens; assay: Inhibition of human PKA at 1 uM; procedure, shortened: as §1
Homo sapiens [11] = species on record: Homo sapiens; assay: Inhibition of human PKBalpha at 1 uM; procedure, shortened: as §1
[12] = target: Protein kinase C alpha type (Homo sapiens) (UniProt P17252); assay: Inhibition of human PKCalpha at 1 uM
[13] = Inhibition of cell migration of rat REF52 cells assessed as reduction in rate of movement of cell into wound at 10 uM by wound healing assay in presence of 10% serum; format: functional; parameters: scale not given: the % may be the effect or the level left
[14] = target: Cyclin-dependent kinase 1/cyclin B1 (Homo sapiens, UniProt P06493); assay: Inhibition of human CDK1/cyclinB; format: protein-complex assay
Cyclin-dependent kinase 1/cyclin B1, sequence (P06493 whole entry): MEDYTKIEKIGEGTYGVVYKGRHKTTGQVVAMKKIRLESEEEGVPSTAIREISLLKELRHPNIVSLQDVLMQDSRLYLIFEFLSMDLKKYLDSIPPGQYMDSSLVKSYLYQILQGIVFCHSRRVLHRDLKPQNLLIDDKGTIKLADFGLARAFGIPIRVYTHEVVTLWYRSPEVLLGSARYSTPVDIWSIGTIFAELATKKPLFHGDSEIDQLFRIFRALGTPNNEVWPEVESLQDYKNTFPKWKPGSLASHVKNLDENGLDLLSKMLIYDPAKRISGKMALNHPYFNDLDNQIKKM
Cyclin-dependent kinase 1/cyclin B1, sequence (P14635 whole entry, further chain): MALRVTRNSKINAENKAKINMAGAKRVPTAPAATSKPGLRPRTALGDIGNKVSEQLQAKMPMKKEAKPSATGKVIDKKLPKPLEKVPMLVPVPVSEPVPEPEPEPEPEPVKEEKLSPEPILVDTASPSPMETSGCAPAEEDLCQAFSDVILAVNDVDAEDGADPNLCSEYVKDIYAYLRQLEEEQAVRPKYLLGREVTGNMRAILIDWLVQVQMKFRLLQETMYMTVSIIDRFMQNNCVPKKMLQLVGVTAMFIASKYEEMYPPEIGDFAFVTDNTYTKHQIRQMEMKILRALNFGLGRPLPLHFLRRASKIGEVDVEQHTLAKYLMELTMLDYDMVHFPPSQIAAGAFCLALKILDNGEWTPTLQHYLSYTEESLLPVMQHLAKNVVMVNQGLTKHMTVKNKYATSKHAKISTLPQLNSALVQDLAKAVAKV

[15] = target: Cyclin-dependent kinase 7 (Homo sapiens, UniProt P50613); assay: Inhibition of human CDK7/cyclinH/MAT1
[16] = target: Glycogen synthase kinase-3 beta (Homo sapiens, UniProt P49841); assay: Inhibition of human GSK3-beta
Glycogen synthase kinase-3 beta, sequence (P49841 whole entry): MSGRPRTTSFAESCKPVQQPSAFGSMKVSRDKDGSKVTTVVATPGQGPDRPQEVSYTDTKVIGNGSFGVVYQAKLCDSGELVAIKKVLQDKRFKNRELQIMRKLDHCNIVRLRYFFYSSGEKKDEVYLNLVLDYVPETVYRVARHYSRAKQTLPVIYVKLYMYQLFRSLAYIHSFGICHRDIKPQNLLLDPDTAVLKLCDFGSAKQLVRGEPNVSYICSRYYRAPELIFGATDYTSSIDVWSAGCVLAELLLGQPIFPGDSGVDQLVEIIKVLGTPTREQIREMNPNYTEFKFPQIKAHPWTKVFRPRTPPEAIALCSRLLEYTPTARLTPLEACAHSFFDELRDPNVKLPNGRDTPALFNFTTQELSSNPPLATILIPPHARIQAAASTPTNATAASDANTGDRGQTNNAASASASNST

NIH3T3 [17] = assay: Inhibition of focal adhesion turnover in wounded mouse NIH3T3 cells expressing GFP-paxillin assessed as average adhesion life-time at 10 uM by TIRF microscopy; format: functional
[18] = target: Paxillin (Rattus norvegicus) (UniProt Q66H76); assay: Induction of paxillin organization loss in focal adhesion in rat REF52 cells at 3 uM after 1 hr by immunostaining; format: cell-based
Paxillin (Rattus norvegicus), sequence (Q66H76 whole entry): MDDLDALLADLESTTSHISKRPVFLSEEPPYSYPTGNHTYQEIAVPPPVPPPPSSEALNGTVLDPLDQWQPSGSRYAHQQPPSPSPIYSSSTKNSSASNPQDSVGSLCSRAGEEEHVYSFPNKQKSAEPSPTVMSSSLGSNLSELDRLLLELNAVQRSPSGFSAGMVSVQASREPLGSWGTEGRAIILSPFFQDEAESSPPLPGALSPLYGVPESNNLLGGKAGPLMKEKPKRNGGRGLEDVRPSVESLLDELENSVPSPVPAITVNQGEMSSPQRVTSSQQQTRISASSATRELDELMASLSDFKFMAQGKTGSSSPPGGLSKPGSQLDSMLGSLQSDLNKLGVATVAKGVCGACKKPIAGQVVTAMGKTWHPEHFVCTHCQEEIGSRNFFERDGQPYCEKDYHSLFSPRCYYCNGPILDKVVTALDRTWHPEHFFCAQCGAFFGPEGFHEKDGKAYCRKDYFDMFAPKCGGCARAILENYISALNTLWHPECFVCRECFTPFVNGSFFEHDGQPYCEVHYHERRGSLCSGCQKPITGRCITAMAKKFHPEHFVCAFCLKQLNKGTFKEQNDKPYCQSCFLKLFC
Procedure, shortened: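 REF52 cells held in suspension 30 min to 1 h without serum with inhibitor, then plated on 5 μg/ml fibronectin-coated coverslips for 60 min with inhibitor still present. Cells fixed in 4% paraformaldehyde, permeabilized with Triton X-100 and immunostained for paxillin and phospho-FAK Tyr397. Imaged by fluorescence microscopy, 60× objective.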

Focal adhesion kinase 1 [19] = target: T1, Focal adhesion kinase 1 (Homo sapiens, UniProt Q05397); assay: Inhibition of FAK Tyr397 phosphorylation in human A431 cells by ELISA
T1 sequence (Q05397 whole entry): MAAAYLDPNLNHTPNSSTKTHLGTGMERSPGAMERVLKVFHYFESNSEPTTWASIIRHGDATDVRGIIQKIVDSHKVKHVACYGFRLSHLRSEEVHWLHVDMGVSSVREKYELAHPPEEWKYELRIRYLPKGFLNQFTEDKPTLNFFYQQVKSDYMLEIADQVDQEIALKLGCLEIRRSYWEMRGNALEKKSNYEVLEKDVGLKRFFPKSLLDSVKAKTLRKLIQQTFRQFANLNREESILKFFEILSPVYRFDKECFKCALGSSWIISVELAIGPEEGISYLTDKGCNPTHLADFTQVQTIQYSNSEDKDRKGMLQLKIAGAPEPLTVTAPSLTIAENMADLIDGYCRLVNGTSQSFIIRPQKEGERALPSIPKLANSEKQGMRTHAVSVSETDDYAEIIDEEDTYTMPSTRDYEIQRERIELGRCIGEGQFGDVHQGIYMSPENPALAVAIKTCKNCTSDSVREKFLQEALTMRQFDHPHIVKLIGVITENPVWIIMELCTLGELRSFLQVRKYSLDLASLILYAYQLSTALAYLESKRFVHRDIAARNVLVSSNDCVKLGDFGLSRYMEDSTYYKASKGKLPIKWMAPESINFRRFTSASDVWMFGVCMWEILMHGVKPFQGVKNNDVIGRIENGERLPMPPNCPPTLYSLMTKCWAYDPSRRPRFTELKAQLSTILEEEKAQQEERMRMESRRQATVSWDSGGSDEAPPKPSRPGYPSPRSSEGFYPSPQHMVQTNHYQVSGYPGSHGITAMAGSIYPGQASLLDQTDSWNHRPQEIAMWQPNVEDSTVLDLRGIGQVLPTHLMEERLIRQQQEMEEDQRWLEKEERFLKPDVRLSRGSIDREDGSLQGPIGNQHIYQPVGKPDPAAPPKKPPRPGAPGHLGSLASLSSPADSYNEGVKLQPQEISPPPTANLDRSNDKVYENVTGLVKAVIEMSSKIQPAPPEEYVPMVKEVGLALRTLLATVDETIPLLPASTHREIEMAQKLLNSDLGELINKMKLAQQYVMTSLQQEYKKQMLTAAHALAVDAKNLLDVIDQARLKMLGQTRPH

Focal adhesion kinase 1 [20] = target: T1, Focal adhesion kinase 1; assay: Inhibition of FAK Tyr397 phosphorylation in human PC3 cells after 60 mins by Western blot analysis
Focal adhesion kinase 1 [21] = target: T1, Focal adhesion kinase 1; assay: Inhibition of FAK Tyr397 phosphorylation in human SKOV3 cells after 60 mins by Western blot analysis
Focal adhesion kinase 1 [22] = target: T1, Focal adhesion kinase 1; assay: Inhibition of FAK Tyr397 phosphorylation in human L3.6pl cells after 60 mins by Western blot analysis
Focal adhesion kinase 1 [23] = target: T1, Focal adhesion kinase 1; assay: Inhibition of FAK Tyr397 phosphorylation in human FG cells after 60 mins by Western blot analysis
[24] = Inhibition of FAK Tyr397 phosphorylation in dog MDCK cells after 60 mins by Western blot analysis; format: cell-based; settings: Canis lupus familiaris, 1 h
Procedure, shortened: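 MDCK cells treated with increasing inhibitor concentrations, 60 min, as for REF52. Whole-cell lysates immunoblotted for phospho-FAK Tyr397 and total FAK. Phospho-signal normalized to total FAK, and IC50 derived from the concentration series.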

Fibroblast = assay: Inhibition of cell growth in […] fibroblast at 10 uM; format: functional, cell-based
[25] = target: Paxillin (Rattus norvegicus) (UniProt Q66H76); assay: Decrease in Paxillin Try31 phosphorylation in rat REF52 cells; format: cell-based
Procedure, shortened: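 REF52 cells exposed to 1 μm inhibitor for the indicated times, then lysed in CH buffer containing phosphatase and protease inhibitors. Whole-cell lysates resolved by SDS-PAGE and immunoblotted with anti-phospho-Tyr31 paxillin and anti-paxillin.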

MDCK = assay: Induction of apoptosis in attached dog MDCK cells assessed as histone accumulation after 16 hrs by ELISA; format: functional, cell-based; settings: Canis lupus familiaris
Procedure, shortened: (§2)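 Attached cells in serum-containing medium treated with inhibitor at the indicated concentrations, 24 h for REF52 and PC3, 16 h for MDCK, then lysed. Free histones in lysates measured by cell death detection ELISA, in duplicate. Untreated adherent cells were the negative control. Cells suspended 16–24 h in serum-free medium were the positive control. One of three experiments shown.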

REF52 = assay: Induction of apoptosis in attached rat REF52 cells assessed as histone accumulation after 24 hrs by ELISA; format: functional, cell-based; procedure, shortened: as §2
PC-3 [26] = assay: Induction of apoptosis in attached human PC3 cells assessed as histone accumulation after 24 hrs by ELISA; format: functional, cell-based; procedure, shortened: as §2
NIH3T3 [27] = assay: Inhibition of focal adhesion turnover in wounded mouse NIH3T3 cells expressing GFP-paxillin assessed as decrease in rate of disassembly by TIRF microscopy; format: functional, cell-based
PC-3 [28] = assay: Cell number in human PC3 cells at 1 uM after 3 days as % of control; settings: PC-3, 72 h
[29] = Cell number in rat REF52 cells at 1 uM after 3 days as % of control; settings: REF52, 72 h
PC-3 [30] = assay: Cell number in human PC3 cells at 10 uM after 3 days as % of control; settings: PC-3, 72 h
[31] = Cell number in rat REF52 cells at 10 uM after 3 days as % of control; settings: REF52, 72 h
PC-3 [32] = assay: Induction of apoptosis in human PC3 cells attached in serum containing medium assessed as histone accumulation after 24 hrs by ELISA

CS(=O)(=O)c1cccc(CNc2nc(Nc3ccc4c(c3)CCC(=O)N4)ncc2C(F)(F)F)c1
inhibition [1]: 25%
inhibition [2]: 0%
inhibition [3]: 48%
inhibition [4]: 20%
inhibition [5]: 48%
inhibition [6]: 16%
inhibition [7]: 2%
inhibition [8]: 31%
inhibition [9]: 0%
inhibition (Homo sapiens [10]): 0%
inhibition (Homo sapiens [11]): 13%
inhibition [12]: 12%
Activity [13]: 60%
IC50 [14]: 486 nM
IC50 [15]: 197 nM
IC50 [16]: > 1000 nM
Time (NIH3T3 [17]): 42 min
Activity [18]: Active
IC50 (Focal adhesion kinase 1 [19]): 11 nM
IC50 (Focal adhesion kinase 1 [20]): 100 nM
IC50 (Focal adhesion kinase 1 [21]): 50 nM
IC50 (Focal adhesion kinase 1 [22]): 300 nM
IC50 (Focal adhesion kinase 1 [23]): 30 nM
IC50 [24]: 500 nM
Activity (Fibroblast): Active
Activity [25]: Dose-dependent effect
Activity (MDCK): inactive
Activity (REF52): inactive
Activity (PC-3 [26]): inactive
Activity (NIH3T3 [27]): Active
level, % of control at 1 µM (PC-3 [28]): 109%
level, % of control at 1 µM [29]: 141%
level, % of control at 10 µM (PC-3 [30]): 17%
level, % of control at 10 µM [31]: 7%
Activity (PC-3 [32]): inactive
